The assay has as its target T1, C-C chemokine receptor type 1 (Homo sapiens, UniProt P32246).
T1 sequence (P32246 whole entry): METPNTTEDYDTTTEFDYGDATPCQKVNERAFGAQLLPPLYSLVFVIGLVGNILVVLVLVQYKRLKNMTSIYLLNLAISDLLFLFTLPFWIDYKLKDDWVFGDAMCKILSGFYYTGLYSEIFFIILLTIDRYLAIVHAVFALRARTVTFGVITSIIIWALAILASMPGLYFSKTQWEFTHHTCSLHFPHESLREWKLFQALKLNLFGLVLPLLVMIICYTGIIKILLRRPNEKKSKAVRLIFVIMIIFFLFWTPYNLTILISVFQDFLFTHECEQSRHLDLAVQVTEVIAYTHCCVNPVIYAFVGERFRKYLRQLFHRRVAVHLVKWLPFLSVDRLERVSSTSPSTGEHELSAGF
Nature of the assay: Displacement of [125I]MIP-1alpha from CCR1 in human THP1 cells. In kind it is cell-based, THP-1. An outline of the steps:
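THP-1 cells, 1 × 105, mixed with WGA PS SPA beads in RPMI 1640 (no phenol red) with 50 mM HEPES, 5 mM MgCl2, 1 mM CaCl2, 0.1% BSA. Compound in 3-fold dilutions, 8 μM to 140 pM final. [125I]-MIP-1α at 0.1 nM final. Incubated 12 h at room temperature, imaged by LEADseeker. Duplicates; IC50 from four-parameter logistic fit after nonspecific correction.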

In ChEMBL document CHEMBL2176935, “Discovery and lead optimization of a novel series of CC chemokine receptor 1 (CCR1)-selective piperidine antagonists via parallel synthesis” (J Med Chem, 2012) one finds IC50 data, which are given here for 70 compounds.

pIC50: −log10 of the molar value.

Turning to `CC(C)[C@@H](NC(=O)Cc1cccc(Cl)c1)C(=O)N1CCC(c2ccc(Cl)cc2)CC1`, the pIC50 (in general, the negative decadic logarithm of the IC50, by convention in mol/L) is 7.35.

The compound `CC(C)[C@@H](NC(=O)Cc1ccccc1F)C(=O)N1CCC(c2ccc(Cl)cc2)CC1` had a pIC50 of 7.89.

Turning to `CC(C)[C@@H](NC(=O)Cc1cccc(F)c1)C(=O)N1CCC(c2ccc(Cl)cc2)CC1`, the pIC50 was 7.36. This pIC50 lies 0.53 log units lower than the previous one.

As for `CC(C)[C@@H](NC(=O)Cc1ccc(Cl)cc1)C(=O)N1CCC(c2ccc(Cl)cc2)CC1`, the pIC50 is 6.94.

Regarding `Cc1ccc(CC(=O)N[C@@H](C(=O)N2CCC(c3ccc(Cl)cc3)CC2)C(C)C)cc1`, the negative-log IC50 (pIC50) is 6.85. This pIC50 and that of the compound before are within 0.2 log units of each other.

As to `Cc1ccccc1CCC(=O)N[C@@H](C(=O)N1CCC(c2ccc(Cl)cc2)CC1)C(C)C`, the pIC50 is 7.72.

As to `Cc1cccc(CCC(=O)N[C@@H](C(=O)N2CCC(c3ccc(Cl)cc3)CC2)C(C)C)c1`, the pIC50 is 7.66.

Take `CC(C)[C@@H](NC(=O)CCc1ccccc1F)C(=O)N1CCC(c2ccc(Cl)cc2)CC1`: the pIC50 was 7.74.

Regarding `CC(C)[C@@H](NC(=O)CCc1ccc(F)cc1)C(=O)N1CCC(c2ccc(Cl)cc2)CC1`, the pIC50 was 7.15.

In turn, `Cc1ccc(CCC(=O)N[C@@H](C(=O)N2CCC(c3ccc(Cl)cc3)CC2)C(C)C)cc1` had a pIC50 of 6.98. The pIC50 values of the last two compounds are within 0.2 log units of each other.

With `CC(C)[C@@H](NC(=O)c1nc2ccccc2s1)C(=O)N1CCC(c2ccc(Cl)cc2)CC1`, the pIC50 was 7.74.

Take `CC(C)[C@@H](NC(=O)c1cc2ccccc2s1)C(=O)N1CCC(c2ccc(Cl)cc2)CC1`: the pIC50 is 7.24.

The compound `CC[C@@H](C)[C@@H](NC(=O)c1ccccc1)C(=O)N1CCC(c2ccc(Cl)cc2)CC1` gave a negative-log IC50 (pIC50) of 7.35.

Compound `O=C(N[C@@H](C(=O)N1CCC(c2ccc(Cl)cc2)CC1)C1CCCCC1)c1ccccc1` showed a pIC50 of 6.92.

`CC[C@@H](NC(=O)Cc1ccccc1)C(=O)N1CCC(c2ccc(Cl)cc2)CC1` had a pIC50 of 7.30.

Regarding `CC(C)[C@@H](NC(=O)Cc1ccccc1)C(=O)N1CCC(c2ccc(Cl)cc2)CC1`, the pIC50 was 7.52.

As for `CC[C@@H](C)[C@@H](NC(=O)Cc1ccccc1)C(=O)N1CCC(c2ccc(Cl)cc2)CC1`, the pIC50 was 7.42.

In turn, `CC[C@@H](NC(=O)CCc1ccccc1)C(=O)N1CCC(c2ccc(Cl)cc2)CC1` gave a pIC50 of 7.07.

With `CC(C)[C@@H](NC(=O)CCc1ccccc1)C(=O)N1CCC(c2ccc(Cl)cc2)CC1`, the pIC50 is 7.40.

`CC[C@@H](C)[C@@H](NC(=O)CCc1ccccc1)C(=O)N1CCC(c2ccc(Cl)cc2)CC1` gave a pIC50 of 7.18.

The compound `CC(C)[C@@H](NC(=O)C1CCCC1)C(=O)N1CCC(c2ccc(Cl)cc2)CC1` had a pIC50 of 7.15.

For the compound `CC(C)CCC(=O)N[C@@H](C(=O)N1CCC(c2ccc(Cl)cc2)CC1)C(C)C`, the negative-log IC50 (pIC50) was 7.59. This pIC50 is 0.44 log units higher than that of the compound before.

Consider `CC(C)[C@@H](NC(=O)CC1CC1)C(=O)N1CCC(c2ccc(Cl)cc2)CC1`, for which the pIC50 is 7.34.

`CC(C)[C@@H](NC(=O)CC1CCCC1)C(=O)N1CCC(c2ccc(Cl)cc2)CC1` gave a pIC50 of 7.70.

As for `CC(C)[C@@H](NC(=O)CC1CCCCC1)C(=O)N1CCC(c2ccc(Cl)cc2)CC1`, the pIC50 is 8.10.

For the compound `CC(C)[C@@H](NC(=O)c1cccc(F)c1)C(=O)N1CCC(c2ccc(Cl)cc2)CC1`, the pIC50 is 7.62.

`CC(C)[C@@H](NC(=O)c1ccc(F)cc1)C(=O)N1CCC(c2ccc(Cl)cc2)CC1` gave a pIC50 of 6.93.

In the case of `CC(C)[C@@H](NC(=O)c1ccc(F)c(F)c1)C(=O)N1CCC(c2ccc(Cl)cc2)CC1`, the pIC50 is 7.85.

Compound `Cc1ccccc1C(=O)N[C@@H](C(=O)N1CCC(c2ccc(Cl)cc2)CC1)C(C)C` gave a pIC50 of 7.49.

Compound `Cc1ccc(C(=O)N[C@@H](C(=O)N2CCC(c3ccc(Cl)cc3)CC2)C(C)C)cc1` had a pIC50 of 7.60.

For `Cc1cccc(C(=O)N[C@@H](C(=O)N2CCC(c3ccc(Cl)cc3)CC2)C(C)C)c1C`, the pIC50 is 7.00.

`Cc1cccc(C)c1C(=O)N[C@@H](C(=O)N1CCC(c2ccc(Cl)cc2)CC1)C(C)C` showed a pIC50 of 6.75.

In turn, `CC(C)C(NC(=O)c1ccc2ccccc2c1)C(=O)N1CCC(c2ccc(Cl)cc2)CC1` (stereo not given) had a pIC50 of 7.10.

`CC(C)C(NC(=O)Cc1ccccc1)C(=O)N1CCC(c2ccc(Cl)cc2)CC1` (stereo not given) gave a pIC50 of 7.40.

As for `CC(C)C(NC(=O)CCc1ccccc1)C(=O)N1CCC(c2ccc(Cl)cc2)CC1` (stereo not given), the negative-log IC50 (pIC50) is 7.46. This pIC50 and that of the compound before are within 0.2 log units of each other.

Compound `CC(C)[C@@H](NC(=O)CCCc1ccccc1)C(=O)N1CCC(c2ccc(Cl)cc2)CC1` had a pIC50 of 7.02.

In the case of `CC(C)C(NC(=O)Oc1ccccc1)C(=O)N1CCC(c2ccc(Cl)cc2)CC1` (stereo not given), the pIC50 was 6.58.

Take `CC(C)C(NC(=O)OCc1ccccc1)C(=O)N1CCC(c2ccc(Cl)cc2)CC1` (stereo not given): the pIC50 is 5.97.

As for `CC(C)C(NS(=O)(=O)Cc1ccccc1)C(=O)N1CCC(c2ccc(Cl)cc2)CC1` (stereo not given), the pIC50 was 6.52.

Turning to `CC(C)[C@@H](NC(=O)Nc1ccccc1)C(=O)N1CCC(c2ccc(Cl)cc2)CC1`, the negative-log IC50 (pIC50) is 6.21.

For the compound `CC(C)[C@@H](NC(=O)NCc1ccccc1)C(=O)N1CCC(c2ccc(Cl)cc2)CC1`, the pIC50 is 6.74.

Turning to `CC(C)[C@@H](NC(=O)NCCc1ccccc1)C(=O)N1CCC(c2ccc(Cl)cc2)CC1`, the pIC50 is 6.27.

In turn, `CC(C)[C@H](NC(=O)c1ccccc1)C(=O)N1CCC(c2ccc(Cl)cc2)CC1` gave a pIC50 of 4.83. Against the preceding compound, the pIC50 is 1.44 log units lower.

For `CC[C@@H](NC(=O)CC(C)C)C(=O)N1CCC(c2ccc(Cl)cc2)CC1`, the pIC50 was 6.82. This pIC50 lies 1.99 log units higher than the previous one.

As for `CC(C)CC(=O)N[C@@H](C(=O)N1CCC(c2ccc(Cl)cc2)CC1)C(C)C`, the pIC50 was 7.49.

The compound `CC[C@@H](C)[C@@H](NC(=O)CC(C)C)C(=O)N1CCC(c2ccc(Cl)cc2)CC1` showed a pIC50 of 7.47.

`CC[C@@H](NC(=O)c1ccccc1)C(=O)N1CCC(c2ccc(Cl)cc2)CC1` had a pIC50 of 6.92.

In turn, `CC(C)C(NC(=O)OCc1ccccc1)C(=O)N1CCC(O)(c2ccc(Cl)cc2)CC1` (stereo not given) gave a pIC50 of 6.07.

Regarding `CC(C)C(NC(=O)c1ccccc1)C(=O)N1CCC(O)(c2ccc(F)cc2)CC1` (stereo not given), the pIC50 is 6.03.

As for `CC(C)C(NC(=O)c1ccccc1)C(=O)N1CCC(O)(c2ccc(Br)cc2)CC1` (stereo not given), the pIC50 is 6.76.

Consider `CC(C)C(NC(=O)c1ccccc1)C(=O)N1CC=C(c2ccc(Cl)cc2)CC1` (stereo not given), for which the negative-log IC50 (pIC50) was 6.73. The pIC50 values of the last two compounds are within 0.2 log units of each other.

For the compound `CC(C)C(NC(=O)c1ccccc1)C(=O)N1CCC(c2ccc(F)cc2)CC1` (stereo not given), the pIC50 was 6.37.

As for `CC(C)C(NC(=O)c1ccccc1)C(=O)N1CCC(c2ccc(Cl)cc2)CC1` (stereo not given), the pIC50 is 7.26.

Regarding `CC(C)C(NC(=O)c1ccccc1)C(=O)N1CCN(c2ccc(Cl)cc2)CC1` (stereo not given), the pIC50 was 6.28. This pIC50 lies 0.98 log units lower than the previous one.

The compound `CC(C)C(NC(=O)c1ccccc1)C(=O)N1CCN(c2ccc(Cl)c(Cl)c2)CC1` (stereo not given) gave a pIC50 of 6.43. The pIC50 values of the last two compounds are within 0.2 log units of each other.

As for `CC(C)C(=O)NC(C(=O)N1CCC(c2ccc(Cl)cc2)CC1)C(C)C` (stereo not given), the pIC50 was 6.41.

As for `CC(C)CC(NC(=O)c1ccccc1)C(=O)N1CCC(c2ccc(Cl)cc2)CC1` (stereo not given), the pIC50 was 6.89.

For the compound `CC(C)(C)C(NC(=O)c1ccccc1)C(=O)N1CCC(c2ccc(Cl)cc2)CC1` (stereo not given), the pIC50 was 6.59.

`Cc1ccccc1C(=O)NC(C(=O)N1CCC(c2ccc(Cl)cc2)CC1)C(C)C` (stereo not given) gave a pIC50 of 7.44. Compared with the last compound, the pIC50 is 0.85 log units higher.

With `Cc1ccccc1C(=O)NC(CC(C)C)C(=O)N1CCC(c2ccc(Cl)cc2)CC1` (stereo not given), the pIC50 is 7.06.

`Cc1ccccc1C(=O)NC(C(=O)N1CCC(c2ccc(Cl)cc2)CC1)C(C)(C)C` (stereo not given) had a pIC50 of 6.58.

As for `CC(O)C(NC(=O)c1ccccc1)C(=O)N1CCC(O)(c2ccc(Cl)cc2)CC1` (stereo not given), the pIC50 is 5.55. This pIC50 lies 1.03 log units lower than the previous one.

As to `C/C=C(/NC(=O)c1ccccc1)C(=O)N1CCC(O)(c2ccc(Cl)cc2)CC1`, the negative-log IC50 (pIC50) is 6.43.

Consider `CC(C)C(NC(=O)c1ccccc1)C(=O)N1CCC(O)(c2ccc(Cl)cc2)CC1` (stereo not given), for which the negative logarithm of the IC50 (pIC50) is 6.74.

As to `CCCC(NC(=O)c1ccccc1)C(=O)N1CCC(O)(c2ccc(Cl)cc2)CC1` (stereo not given), the pIC50 is 6.28.

Compound `CC(C)CC(NC(=O)c1ccccc1)C(=O)N1CCC(O)(c2ccc(Cl)cc2)CC1` (stereo not given) had a pIC50 of 6.49.

`CSCCC(NC(=O)c1ccccc1)C(=O)N1CCC(O)(c2ccc(Cl)cc2)CC1` (stereo not given) had a negative-log IC50 (pIC50) of 6.27. Against the preceding compound, the pIC50 is 0.22 log units lower.

The compound `CCCC(NC(=O)c1ccccc1)C(=O)N1CCC(c2ccc(Cl)cc2)CC1` (racemic) had a pIC50 of 6.92.

For `CCCC(NC(=O)c1ccccc1C)C(=O)N1CCC(c2ccc(Cl)cc2)CC1` (racemic), the pIC50 was 6.82.

Regarding `CCCC(NC(=O)c1ccc2ccccc2c1)C(=O)N1CCC(c2ccc(Cl)cc2)CC1` (racemic), the pIC50 was 6.72.
